# Experimental data published in ChEMBL document CHEMBL1143019, “Hybrid molecules of estrone: new compounds with potential antibacterial, antifungal, and antiproliferative activities” (2007).
# Legend:
# Staphylococcus aureus [1] = test: Antibacterial activity against Staphylococcus aureus SG 511 after 24 hrs by micro-broth dilution method; format: functional; details: SG 511, 24 h
# Outline: (§1)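 Microbroth dilution per NCCLS guidelines. Bacteria grown overnight at 37 °C in Mueller–Hinton broth. Compound solution serially diluted twofold in MHB, then wells inoculated to a final 5×10⁵ CFU/mL. Incubated 24 h at 37 °C. MIC (µg/mL) read on an automatic plate reader as the lowest dilution allowing no visible growth.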
# Staphylococcus aureus [2] = test: Antibacterial activity against methicillin-resistant Staphylococcus aureus 994/93 after 24 hrs by micro-broth dilution method; format: functional
# Outline: (§2)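 Broth microdilution per NCCLS in Mueller–Hinton broth. Overnight cultures grown at 37 °C. Compound serially diluted twofold, then wells inoculated to a final 5×10⁵ CFU/mL. Plates held at 37 °C for 24 h. MIC (µg/mL) read on an automatic plate reader as the lowest dilution with no visible growth.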
# Staphylococcus aureus [3] = test: Antibacterial activity against methicillin-resistant Staphylococcus aureus 134/94 after 24 hrs by microbroth dilution method; format: functional; outline: as §2
# Micrococcus luteus = test: Antibacterial activity against Micrococcus luteus ATCC 10240 after 24 hrs by microbroth dilution method; format: functional; details: ATCC 10240, 24 h; outline: as §1
# Enterococcus faecalis = test: Antibacterial activity against Enterococcus faecalis 1528 after 24 hrs by micro-broth dilution method; format: functional; outline: as §1
# [4] = system: Mycolicibacterium smegmatis; test: Antimicrobial activity against Mycobacterium smegmatis SG 987 after 24 hrs by micro-broth dilution method; format: functional; outline: as §1
# Mycolicibacterium aurum = test: Antimicrobial activity against Mycobacterium aurum SB 66 after 24 hrs by micro-broth dilution method; format: functional; outline: as §1
# Mycolicibacterium vaccae = test: Antimicrobial activity against Mycobacterium vaccae 10670 after 24 hrs by micro-broth dilution method; format: functional; outline: as §1
# [5] = system: Mycolicibacterium fortuitum; test: Antimicrobial activity against Mycobacterium fortuitum Borstel after 24 hrs by microbroth dilution method; format: functional; outline: as §1
# [6] = system: Mycobacterium tuberculosis; test: Antimicrobial activity against Mycobacterium tuberculosis My 331/88 after 14 days; format: functional; details: 336 h
# [7] = system: Mycobacterium tuberculosis; test: Antimicrobial activity against Mycobacterium tuberculosis My 331/88 after 21 days; format: functional; details: 504 h
# Mycobacterium avium [8] = test: Antimicrobial activity against Mycobacterium avium My 330/88 after 14 days; format: functional; details: 336 h
# Mycobacterium avium [9] = test: Antimicrobial activity against Mycobacterium avium My 330/88 after 21 days; format: functional; details: 504 h
# Mycobacterium kansasii [10] = test: Antimicrobial activity against Mycobacterium kansasii My 235/80 after 7 days; format: functional; details: 168 h
# Outline: (§3)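 Run in Šula semisynthetic liquid medium containing bovine serum. Compounds added as DMSO solutions at final concentrations of […]. Each strain was also inoculated onto Löwenstein–Jensen medium to control inoculum sterility and growth.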
# Mycobacterium kansasii [11] = test: Antimicrobial activity against Mycobacterium kansasii My 235/80 after 14 days; format: functional; details: 336 h; outline: as §3
# Mycobacterium kansasii [12] = test: Antimicrobial activity against Mycobacterium kansasii My 235/80 after 21 days; format: functional; details: 504 h; outline: as §3
# Mycobacterium kansasii [13] = test: Antimicrobial activity against Mycobacterium kansasii My 6509/96 after 7 days; format: functional; details: 168 h; outline: as §3
# Mycobacterium kansasii [14] = test: Antimicrobial activity against Mycobacterium kansasii My 6509/96 after 14 days; format: functional; details: 336 h; outline: as §3
# Candida albicans [15] = test: Antifungal activity against Candida albicans ATCC 44859 after 24 hrs; format: functional; details: ATCC 44859, 24 h
# Outline: (§4)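 Modified NCCLS M27-A broth microdilution with clinical isolates subcultured on Sabouraud dextrose agar. Suspensions diluted 1:50 in RPMI 1640 to give a final inoculum of 0.5–2.5×10³ CFU/mL for yeasts or 0.5–5×10⁴ CFU/mL for molds. The RPMI had L-glutamine, no bicarbonate, and 0.165 M MOPS to pH 7.0. Twofold dilutions from 250 to 0.49. Plates held at 35 °C, humid, without agitation. MIC is the lowest concentration giving ≥80% inhibition versus drug-free control, read at 24 and 48 h.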
# Candida albicans [16] = test: Antifungal activity against Candida albicans ATCC 44859 after 48 hrs; format: functional; details: ATCC 44859, 48 h; outline: as §4
# Candida tropicalis [17] = test: Antifungal activity against Candida tropicalis 156 after 24 hrs; format: functional; outline: as §4
# Candida tropicalis [18] = test: Antifungal activity against Candida tropicalis 156 after 48 hrs; format: functional; outline: as §4
# Pichia kudriavzevii [19] = test: Antifungal activity against Candida krusei E28 after 24 hrs; format: functional; outline: as §4
# Pichia kudriavzevii [20] = test: Antifungal activity against Candida krusei E28 after 48 hrs; format: functional; outline: as §4
# Nakaseomyces glabratus [21] = test: Antifungal activity against Candida glabrata 20/I after 24 hrs; format: functional; outline: as §4
# Nakaseomyces glabratus [22] = test: Antifungal activity against Candida glabrata 20/I after 48 hrs; format: functional; outline: as §4
# Trichosporon beigelii [23] = test: Antifungal activity against Trichosporon beigelii 1188 after 24 hrs; format: functional; outline: as §4
# Trichosporon beigelii [24] = test: Antifungal activity against Trichosporon beigelii 1188 after 48 hrs; format: functional; outline: as §4
# Aspergillus fumigatus [25] = test: Antifungal activity against Aspergillus fumigatus 231 after 24 hrs; format: functional; outline: as §4
# Aspergillus fumigatus [26] = test: Antifungal activity against Aspergillus fumigatus 231 after 48 hrs; format: functional; outline: as §4
# Lichtheimia corymbifera [27] = test: Antifungal activity against Absidia corymbifera 272 after 24 hrs; format: functional; outline: as §4
# Lichtheimia corymbifera [28] = test: Antifungal activity against Absidia corymbifera 272 after 48 hrs; format: functional; outline: as §4
# Trichophyton benhamiae [29] = test: Antifungal activity against Trichophyton mentagrophytes 445 after 72 hrs; format: functional, Arthroderma benhamiae
# Outline: (§5)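 Same modified M27-A microdilution with the mold inoculum of 0.5–5×10⁴ CFU/mL. Medium was RPMI 1640 with L-glutamine, no bicarbonate, and 0.165 M MOPS at pH 7.0. Twofold dilutions from 250 to 0.49. Incubated at 35 °C in a humid atmosphere.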
# Trichophyton benhamiae [30] = test: Antifungal activity against Trichophyton mentagrophytes 445 after 120 hrs; format: functional, Arthroderma benhamiae; outline: as §5
# L929 = test: Antiproliferative activity against mouse L929 cells after 72 hrs; format: functional; details: L929, 72 h
# Outline: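 About 10,000 adherent cells per well in RPMI 1640 with 10% heat-inactivated FBS and penicillin/streptomycin, without HEPES. Exposed to 10 concentrations for 72 h at 37 °C in humidified 5% CO₂. Monolayers fixed with glutaraldehyde, stained 15 min with 0.05% methylene blue, and eluted with 0.33 N HCl; OD read at 630 nm. GI50 derived from dose–response curves relative to control.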
# K562 = test: Antiproliferative activity against human K562 cells after 72 hrs; format: functional; details: K562, 72 h
# Outline: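 About 10,000 suspension cells per well in RPMI 1640 with 10% heat-inactivated FBS and penicillin/streptomycin, without HEPES. Exposed to 10 concentrations for 72 h at 37 °C in humidified 5% CO₂. Wells diluted 1:50 in CASYTON and counted electronically, each result the mean of three successive counts. GI50 is where the concentration–response curve crosses 50% of control cell count.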
# HeLa = test: Cytotoxicity against human HeLa cells after 72 hrs; format: functional
# Outline: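 About 10,000 cells per well in RPMI 1640 were preincubated 48 h without compound. The 10 test concentrations were then applied onto the monolayers and incubated 72 h at 37 °C in humidified 5% CO₂. Monolayers fixed with glutaraldehyde, stained with 0.05% methylene blue, and eluted with 0.33 N HCl; optical density measured at 630 nm.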
smiles,measurement,setting,value
C[C@]12CC[C@@H]3c4ccc(OCCCCCCC[n+]5ccc(SCc6ccc(Cl)cc6)cc5)cc4CC[C@H]3[C@@H]1CCC2=O.[Br-],MIC,Staphylococcus aureus [1],3.12 µg/mL
same,MIC,Staphylococcus aureus [2],3.12 µg/mL
same,MIC,Staphylococcus aureus [3],3.12 µg/mL
same,MIC,Micrococcus luteus,0.8 µg/mL
same,MIC,Enterococcus faecalis,3.12 µg/mL
same,MIC,[4],6.25 µg/mL
same,MIC,Mycolicibacterium aurum,3.12 µg/mL
same,MIC,Mycolicibacterium vaccae,1.56 µg/mL
same,MIC,[5],6.25 µg/mL
same,MIC,[6],16 µM
same,MIC,[7],16 µM
same,MIC,Mycobacterium avium [8],8 µM
same,MIC,Mycobacterium avium [9],8 µM
same,MIC,Mycobacterium kansasii [10],16 µM
same,MIC,Mycobacterium kansasii [11],16 µM
same,MIC,Mycobacterium kansasii [12],16 µM
same,MIC,Mycobacterium kansasii [13],16 µM
same,MIC,Mycobacterium kansasii [14],16 µM
same,MIC,Candida albicans [15],7.8 µM
same,MIC,Candida albicans [16],7.8 µM
same,MIC,Candida tropicalis [17],15.6 µM
same,MIC,Candida tropicalis [18],15.6 µM
same,MIC,Pichia kudriavzevii [19],7.8 µM
same,MIC,Pichia kudriavzevii [20],15.6 µM
same,MIC,Nakaseomyces glabratus [21],15.6 µM
same,MIC,Nakaseomyces glabratus [22],15.6 µM
same,MIC,Trichosporon beigelii [23],7.8 µM
same,MIC,Trichosporon beigelii [24],7.8 µM
same,MIC,Aspergillus fumigatus [25],15.6 µM
same,MIC,Aspergillus fumigatus [26],31 µM
same,MIC,Lichtheimia corymbifera [27],62.5 µM
same,MIC,Lichtheimia corymbifera [28],62.5 µM
same,MIC,Trichophyton benhamiae [29],7.8 µM
same,MIC,Trichophyton benhamiae [30],15.6 µM
same,GI50,L929,2.8 µg/mL
same,GI50,K562,1 µg/mL
same,CC10,HeLa,1.9 µg/mL
same,CC50,"HeLa; Homo sapiens, HeLa, 72 h",4.1 µg/mL
